Results from different studies.
Nos2: Nitric oxide synthase, inducible (Nos2, Mus musculus, UniProt P29477)
MME: Neprilysin (MME, Homo sapiens, UniProt P08473)
MAP2K4: Dual specificity mitogen-activated protein kinase kinase 4 (MAP2K4, Homo sapiens, UniProt P45985)

Cc1sc2c(c1C)C(c1ccc(Cl)cc1)=N[C@@H](CC(=O)OC(C)(C)C)c1nnc(C)n1-2 — ΔTm (Stimulator of interferon genes protein (STING1, Homo sapiens, UniProt Q86WV6, H232R); thermal stability, DSF; 100 µM): -0.92 °C
COCc1c(-c2cc3cc(C)cc(OC)c3s2)c2c(N)ncnn2c1CN1CCNC(=O)C1 — inhibition (Nos2; enzyme activity, inhibitor; 10 µM): 17%
Cc1ncc(C)n2nc(/C=C/c3nc(N4CCCC4)cc(N4CCOCC4)n3)nc12 — inhibition (Nos2; enzyme activity, inhibitor; 10 µM): 10%
C[C@H](C(=O)N[C@H]1COc2ccccc2[C@@H]1S(C)(=O)=O)c1ccc(F)cc1 — inhibition (MME; enzyme activity, inhibitor; 10 µM): -1%
COc1ncccc1-c1cnn2ccc(N3CCN(C(=O)OC(C)C)CC3)nc12 — remaining binding (MAP2K4; binding, competition with immobilised ligand; 1 µM): 100%
c1ccc(C(NCCNC(c2ccccc2)c2ccccc2)c2ccccc2)cc1 — inhibition (MME; enzyme activity, inhibitor; 10 µM): 8%
COc1cc(Nc2ncc(F)c(Nc3ccc4c(n3)NC(=O)C(C)(C)O4)n2)cc(OC)c1OC — inhibition (MAP2K4; binding, competition with immobilised ligand; 10 µM): 85%
CCN(CC)CCCC[C@H](NC(=O)[C@H](CC(C)C)NC(=O)[C@H](C)NC(=O)[C@H](Cc1ccccc1)NC(=O)c1ccc(C(C)(C)C)cc1)C(=O)N[C@@H](CO)C(=O)OC — ΔTm (Bromodomain adjacent to zinc finger domain protein 2A, bromodomain (BAZ2A, Homo sapiens, UniProt Q9UIF9); thermal stability, DSF; 25 µM): -0.23 °C
Nc1ncc(-c2nc(N3CCOCC3)nc(N3CCOCC3)n2)c(C(F)F)n1 — remaining binding (Serine/threonine-protein kinase 38 (STK38, Homo sapiens, UniProt Q15208); binding, competition with immobilised ligand; 10 µM): 66%
C#Cc1n[nH]c2c(-c3cn([C@@H](C)c4ccccn4)c(=O)[nH]c3=O)cc(F)cc12 — inhibition (Tyrosine-protein kinase JAK2 (JAK2, Homo sapiens, UniProt O60674); enzyme activity, inhibitor; 0.1 µM): -1%
Cc1nn(C)cc1-c1nc2c(N3CCN(Cc4ccc(Cl)cc4)CC3)c(Cl)cnc2[nH]1 — remaining binding (Phosphatidylinositol 5-phosphate 4-kinase type-2 gamma (PIP4K2C, Homo sapiens, UniProt Q8TBX8); binding, competition with immobilised ligand; 1 µM): 80%
